From ChEMBL document CHEMBL4359929, “Piperidine and piperazine inhibitors of fatty acid amide hydrolase targeting excitotoxic pathology” (Bioorg Med Chem, 2019)
The source made the active and inactive calls. The rule behind the calls is not given here.

How the values were obtained:
[1] = target: T1, Fatty-acid amide hydrolase 1 (Homo sapiens, UniProt O00519); test: Inhibition of human recombinant MBP-tagged FAAH expressed in Escherichia coli cells using AAMCA as substrate incubated for 15 mins followed by substrate addition and measured after every 20 mins for 4 hrs by fluorescence based assay
T1 sequence (O00519 whole entry): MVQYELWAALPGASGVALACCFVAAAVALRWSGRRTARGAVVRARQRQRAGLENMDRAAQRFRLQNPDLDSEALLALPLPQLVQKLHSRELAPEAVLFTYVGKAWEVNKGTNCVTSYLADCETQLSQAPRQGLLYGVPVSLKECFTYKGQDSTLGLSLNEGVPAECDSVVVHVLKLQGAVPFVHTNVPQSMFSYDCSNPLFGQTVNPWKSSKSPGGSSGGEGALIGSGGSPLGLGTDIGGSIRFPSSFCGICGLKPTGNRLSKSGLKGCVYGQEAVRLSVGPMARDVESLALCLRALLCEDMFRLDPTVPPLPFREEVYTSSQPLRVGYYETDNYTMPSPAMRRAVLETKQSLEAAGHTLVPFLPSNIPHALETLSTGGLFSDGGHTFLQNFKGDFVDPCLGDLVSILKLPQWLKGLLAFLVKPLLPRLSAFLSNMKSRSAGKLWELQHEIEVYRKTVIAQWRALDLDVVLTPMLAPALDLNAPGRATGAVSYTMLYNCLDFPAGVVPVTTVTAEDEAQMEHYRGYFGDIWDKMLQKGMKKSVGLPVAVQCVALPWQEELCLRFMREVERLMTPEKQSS
Procedure, shortened: (§1)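 Fluorescent enzyme assay in throughput format. Human recombinant FAAH or purified rat FAAH used arachidonoyl 7-amino-4-methylcoumarin amide as substrate; human recombinant MGL was run by a similar fluorometric procedure.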

[2] = target: T2, Fatty-acid amide hydrolase 1 (Rattus norvegicus, UniProt P97612); test: Inhibition of rat recombinant His/GST-tagged FAAH expressed in Escherichia coli cells using AAMCA as substrate incubated for 15 mins followed by substrate addition and measured after every 20 mins for 4 hrs by fluorescence based assay; procedure, shortened: as §1
T2 sequence (P97612 whole entry): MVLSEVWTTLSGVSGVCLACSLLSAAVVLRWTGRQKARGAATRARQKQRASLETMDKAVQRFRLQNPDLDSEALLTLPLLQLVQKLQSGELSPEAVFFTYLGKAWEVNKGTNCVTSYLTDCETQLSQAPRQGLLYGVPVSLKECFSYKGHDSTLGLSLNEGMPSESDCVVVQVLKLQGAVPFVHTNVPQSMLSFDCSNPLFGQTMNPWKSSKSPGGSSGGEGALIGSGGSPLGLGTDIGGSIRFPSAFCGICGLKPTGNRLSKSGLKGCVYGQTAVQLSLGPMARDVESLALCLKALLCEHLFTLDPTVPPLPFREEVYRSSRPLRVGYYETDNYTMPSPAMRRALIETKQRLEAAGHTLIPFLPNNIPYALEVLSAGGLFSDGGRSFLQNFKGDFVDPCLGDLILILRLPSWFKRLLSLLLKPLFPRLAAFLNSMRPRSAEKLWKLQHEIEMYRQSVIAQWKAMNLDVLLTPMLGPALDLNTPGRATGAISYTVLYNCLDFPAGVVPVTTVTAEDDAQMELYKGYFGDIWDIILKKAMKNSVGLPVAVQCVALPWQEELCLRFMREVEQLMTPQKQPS

[3] = target: T3, Monoglyceride lipase (Homo sapiens, UniProt Q99685); test: Inhibition of human recombinant His-tagged MGL expressed in Escherichia coli BL21 DE3 cells using AHMMCE as substrate preincubated with enzyme for 15 mins followed by substrate addition and measured after every 15 mins for 3 hrs by fluorescence based assay; procedure, shortened: as §1
T3 sequence (Q99685 whole entry): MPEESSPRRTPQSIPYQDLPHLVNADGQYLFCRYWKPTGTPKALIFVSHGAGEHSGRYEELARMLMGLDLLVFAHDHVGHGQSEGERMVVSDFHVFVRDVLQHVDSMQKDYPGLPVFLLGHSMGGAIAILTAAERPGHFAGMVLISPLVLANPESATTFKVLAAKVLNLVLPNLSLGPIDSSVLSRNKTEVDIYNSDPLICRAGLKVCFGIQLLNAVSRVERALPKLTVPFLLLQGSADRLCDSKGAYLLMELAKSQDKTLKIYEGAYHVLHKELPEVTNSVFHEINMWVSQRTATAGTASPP

[4] = Stability in human liver microsomes assessed as half life; format: ADME, Microsome
Procedure, shortened: (§2)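 Stability assessed as half-life in human, rat and mouse plasma and gastric fluid, and in human, rat and mouse liver microsomal preparations.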

[5] = Stability in rat liver microsomes assessed as half life; format: ADME, Microsome; procedure, shortened: as §2
[6] = Stability in mouse liver microsomes assessed as half life; format: ADME, Microsome; procedure, shortened: as §2
[7] = Stability in human plasma assessed as half life; format: ADME, cell-free; procedure, shortened: as §2
[8] = Stability in rat plasma assessed as half life; format: ADME, cell-free; procedure, shortened: as §2
[9] = Stability in mouse plasma assessed as half life; format: ADME, cell-free; procedure, shortened: as §2
[10] = Stability in human gastric fluid assessed as half life; format: ADME, tissue-based, Gastric juice; procedure, shortened: as §2
[11] = Stability in rat gastric fluid assessed as half life; format: ADME, tissue-based, Gastric juice; procedure, shortened: as §2
[12] = Stability in mouse gastric fluid assessed as half life; format: ADME, tissue-based, Gastric juice; procedure, shortened: as §2
[13] = species on record: Homo sapiens; test: Selectivity ratio of IC50 for human recombinant His-tagged MGL expressed in Escherichia coli BL21 DE3 cells to IC50 for human recombinant MBP-tagged FAAH expressed in Escherichia coli cells by fluorescence based assay
[14] = species on record: Homo sapiens; test: Selectivity ratio of IC50 for human full length ABHD6 expressed in Escherichia coli cells to IC50 for human recombinant MBP-tagged FAAH expressed in Escherichia coli cells by fluorescence based assay
[15] = target: Cannabinoid receptor 1 (Rattus norvegicus) (UniProt P20272); test: Displacement of [3H]CP55940 from CB1 receptor in rat brain by competition-equilibrium binding analysis; format: tissue-based
Procedure, shortened: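 Rat brain membranes as CB1 source; competition-equilibrium binding against [3H]CP-55,940.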
Target sequence in this assay (P20272 whole entry): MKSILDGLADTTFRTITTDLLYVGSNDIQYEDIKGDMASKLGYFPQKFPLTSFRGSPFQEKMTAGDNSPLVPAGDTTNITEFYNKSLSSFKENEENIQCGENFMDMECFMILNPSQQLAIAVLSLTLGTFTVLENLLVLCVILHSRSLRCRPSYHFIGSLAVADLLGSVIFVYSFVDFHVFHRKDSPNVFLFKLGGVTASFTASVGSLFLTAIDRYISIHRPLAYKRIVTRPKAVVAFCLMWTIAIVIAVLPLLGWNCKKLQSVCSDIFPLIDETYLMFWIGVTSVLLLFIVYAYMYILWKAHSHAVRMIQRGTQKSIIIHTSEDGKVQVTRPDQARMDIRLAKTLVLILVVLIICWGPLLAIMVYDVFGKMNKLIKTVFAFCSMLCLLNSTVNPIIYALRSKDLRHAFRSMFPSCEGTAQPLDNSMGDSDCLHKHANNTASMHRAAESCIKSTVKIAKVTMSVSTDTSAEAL

[16] = target: Cannabinoid receptor 2 (Mus musculus) (UniProt P47936); test: Displacement of [3H]CP55940 from mouse CB2 receptor expressed in HEK293 cells by competition-equilibrium binding analysis; format: cell-based
Procedure, shortened: (§3)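 HEK293 cell membranes expressing mouse or human CB2; competition-equilibrium binding against [3H]CP-55,940.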

[17] = target: Cannabinoid receptor 2 (Homo sapiens) (UniProt P34972); test: Displacement of [3H]CP55940 from human CB2 receptor expressed in HEK293 cells by competition-equilibrium binding analysis; format: cell-based; procedure, shortened: as §3
[18] = Selectivity ratio of IC50 for human recombinant His-tagged MGL expressed in Escherichia coli BL21 DE3 cells to IC50 for rat recombinant His/GST-tagged FAAH expressed in Escherichia coli cells by fluorescence based assay
[19] = Selectivity ratio of IC50 for human full length ABHD6 expressed in Escherichia coli cells to IC50 for rat recombinant His/GST-tagged FAAH expressed in Escherichia coli cells by fluorescence based assay
[20] = target: Cannabinoid receptor 1 (Rattus norvegicus) (UniProt P20272); test: Displacement of [3H]CP55940 from CB1 receptor in rat brain by competition-equilibrium binding analysis
Target sequence in this assay (P20272 whole entry, looked up): as the sequence (P20272 whole entry) above

Cannabinoid receptor 2 (Mus musculus), sequence (P47936 whole entry): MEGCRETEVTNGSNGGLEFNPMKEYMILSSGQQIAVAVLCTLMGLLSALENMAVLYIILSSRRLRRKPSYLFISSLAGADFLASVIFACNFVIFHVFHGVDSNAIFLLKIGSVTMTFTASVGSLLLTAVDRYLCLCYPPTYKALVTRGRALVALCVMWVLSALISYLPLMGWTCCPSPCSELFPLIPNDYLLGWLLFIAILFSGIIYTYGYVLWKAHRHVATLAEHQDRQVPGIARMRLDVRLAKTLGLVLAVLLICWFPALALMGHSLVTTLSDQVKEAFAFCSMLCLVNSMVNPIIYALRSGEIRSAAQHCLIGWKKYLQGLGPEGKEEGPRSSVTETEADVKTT
Cannabinoid receptor 2 (Homo sapiens), sequence (P34972 whole entry): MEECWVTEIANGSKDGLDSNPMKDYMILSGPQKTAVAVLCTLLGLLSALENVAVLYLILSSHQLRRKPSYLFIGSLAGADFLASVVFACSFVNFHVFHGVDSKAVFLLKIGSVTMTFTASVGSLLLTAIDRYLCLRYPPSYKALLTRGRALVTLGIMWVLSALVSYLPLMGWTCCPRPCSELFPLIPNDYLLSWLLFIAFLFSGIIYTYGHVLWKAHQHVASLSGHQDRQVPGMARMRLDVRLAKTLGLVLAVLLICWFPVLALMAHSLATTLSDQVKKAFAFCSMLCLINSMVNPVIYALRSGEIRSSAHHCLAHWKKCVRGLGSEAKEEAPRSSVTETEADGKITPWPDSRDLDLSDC

| SMILES | IC50 [1] [nM] | IC50 [2] [nM] | IC50 [3] [nM] | half-life [4] [min] | half-life [5] [min] | half-life [6] [min] | half-life [7] [min] | half-life [8] [min] | half-life [9] [min] | half-life [10] [min] | half-life [11] [min] | half-life [12] [min] | Ratio IC50 [13] | Ratio IC50 [14] | Activity [15] | Activity [16] | Activity [17] | Ratio IC50 [18] | Ratio IC50 [19] | Activity [20] |
| --- | --- | --- | --- | --- | --- | --- | --- | --- | --- | --- | --- | --- | --- | --- | --- | --- | --- | --- | --- | --- |
| CC1CN(c2ccccc2)CCN1C(=O)Oc1cccc(N2CCS(=O)(=O)CC2)c1 (stereo not given) | 2.6 | 5.5 | > 1000 | 15 to 25 | 15 to 25 | 15 to 25 | > 60 | > 60 | > 60 | > 60 | > 60 | > 60 | > 1000 | > 1000 | inactive | inactive | inactive | > 1000 | > 1000 | inactive |
| COc1ccc(C2CCN(C(=O)Oc3cccc(N4CCS(=O)(=O)CC4)c3)CC2)cc1 | 6.3 | 2.61 | > 1000 | 15 to 25 | 15 to 25 | 15 to 25 | > 60 | > 60 | > 60 | > 60 | > 60 | > 60 | > 1000 | > 1000 | inactive | inactive | inactive | > 1000 | > 1000 | inactive |
| COc1ccc(N2CCN(C(=O)Oc3cccc(N4CCOCC4)c3)[C@H](C)C2)cc1 | 4.1 | 5.2 | > 1000 | 15 to 25 | 15 to 25 | 15 to 25 | > 60 | > 60 | > 60 | > 60 | > 60 | > 60 | > 1000 | > 1000 | inactive | inactive | inactive | > 1000 | > 1000 | inactive |
| O=C(Oc1cccc(N2CCS(=O)(=O)CC2)c1)N1CCC(c2ccc(OC(F)(F)F)cc2)CC1 | 3.7 | 4 | > 1000 | 15 to 25 | 15 to 25 | 15 to 25 | > 60 | > 60 | > 60 | > 60 | > 60 | > 60 | > 1000 | > 1000 | inactive | inactive | inactive | > 1000 | > 1000 | inactive |
